High-throughput results (PubChem BioAssay)
KLK7 zymogen act: activates the human kallikrein-7 zymogen | actives 0.9% (n = 370,000) | P49862 | purified proKLK7, EDANS-DABCYL substrate fluorescence; 100% is mature enzyme control, 0% vehicle | activation, % at 7 µM;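 active = activation above the mean of all tested compounds plus 3 SD, computed per campaign excluding outliers beyond control limits, cut at about 13% in these data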
Runt-SMMHC FRET: inhibitors of human RUNX1 Runt domain binding to CBFb-SMMHC; actives 0.74% (n = 220,000); inhibition, % at 20 µM; Cerulean-Runt/Venus-CBFb-SMMHC FRET ratio 530/480, 1 h;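 active = mean inhibition across duplicate retests at 20 µM reaching about 50%, limit read from the data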;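 note: 0% = DMSO wells and 100% = wells with excess untagged CBFb-SMMHC; inhibitors lower the FRET ratio by blocking Runt binding to CBFb-SMMHC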
Wee1 degr inh: inhibitors of human Wee1 degradation; HeLa Luc-Wee1K328M stability, luciferase luminescence; 100% = proteasome inhibitor MG132 effect; reporter increase, % at 5 µM; actives 1.2% (n = 220,000);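 active = activation above the mean of all tested compounds plus 3 SD, set per screening run, cut at about 8.8% in these data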;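 note: cells exposed to compound for 20 h before luminescence read; 0% = DMSO alone and 100% = MG132 at 30 µM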
Target sequence (P30291 whole entry K328M): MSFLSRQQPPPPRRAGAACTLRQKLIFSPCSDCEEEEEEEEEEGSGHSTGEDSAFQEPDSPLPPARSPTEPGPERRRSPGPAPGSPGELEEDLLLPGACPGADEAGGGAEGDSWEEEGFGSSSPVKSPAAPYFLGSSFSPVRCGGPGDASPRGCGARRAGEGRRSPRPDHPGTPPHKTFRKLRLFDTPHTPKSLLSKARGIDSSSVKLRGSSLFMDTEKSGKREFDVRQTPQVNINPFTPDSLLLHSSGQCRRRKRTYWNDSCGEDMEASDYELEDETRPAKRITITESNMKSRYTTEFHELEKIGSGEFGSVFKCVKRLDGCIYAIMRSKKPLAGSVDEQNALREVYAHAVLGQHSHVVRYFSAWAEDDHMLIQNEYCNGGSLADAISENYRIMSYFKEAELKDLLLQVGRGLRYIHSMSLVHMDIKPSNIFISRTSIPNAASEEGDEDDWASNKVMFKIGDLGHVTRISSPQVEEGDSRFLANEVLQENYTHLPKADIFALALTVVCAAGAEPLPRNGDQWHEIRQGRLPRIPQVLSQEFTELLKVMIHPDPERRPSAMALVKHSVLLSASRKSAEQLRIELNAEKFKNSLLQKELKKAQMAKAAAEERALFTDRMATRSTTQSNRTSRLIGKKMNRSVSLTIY
Runt-CBFb FRET: blocks binding of human RUNX1 Runt domain to CBFb; Q01196+Q13951; Cerulean-Runt/Venus-CBFb FRET ratio 530/480, 1 h; inhibition, % at 20 µM; actives 0.46% (n = 220,000); AID 1496;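 active = inhibition over about 50% at 20 µM in the single-dose screen, limit read from the data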;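 note: 0% = DMSO wells and 100% = excess unlabeled CBFb competitor control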
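System: Cerulean-labeled Runt domain protein | Quantity: 100 nM of each labeled protein | Schedule: 1 h compound exposure, room temperature | Detection: Fluorescence energy transfer, 422 nm excitation, 530/480 nm emission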
RanGTP-Impb inh: disruptors of Ran-importin-beta complex formation – biochemical, FRET, CFP-Ran, YFP-importin-beta, homogeneous, primary screen | cell-free CFP-Ran/YFP-importin-beta FRET ratio | inhibition, % (concentration not given with the values) | actives 1.1% (n = 300,000);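 active = more than half of the replicate wells show a fall in the fluorescence ratio signal beyond about 16%, limit read from the data, passing the limit was not always enough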;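 note: 0% = DMSO wells and 100% = Ran loaded with GDP instead of GTP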
AI-2 QS mod: modulators of Vibrio harveyi AI-2 quorum sensing system. actives 0.4% (n = 300,000). Vibrio harveyi JMH597 AI-2 luminescence/OD600 ratio, 9 h; stronger effect = lower value; strain lacks LuxN and CqsS sensors; 0 = neutral-control median. activity change, % at 7.5 µM; in the data active = activity change below about -75%, passing the limit was not always enough;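 note: luminescence divided by OD600 gain over 9 h not by final OD600 alone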
An asterisk follows results filed as active; / = no result shown. In the library only some 2.9% were active in any assay of this set; here they are far more common.

SMILES | KLK7 zymogen act | Runt-SMMHC FRET | Wee1 degr inh | Runt-CBFb FRET | RanGTP-Impb inh | AI-2 QS mod
COC(=O)c1c(N)n(-c2ccc(N3CCOCC3)cc2)c2nc3ccccc3nc12 | / | -1 | / | -1 | / | /
CN(C)S(=O)(=O)Nc1ccc(Oc2ccccc2)cc1 | 0 | 3 | 1 | 0 | 1 | -93*
O=C1OC(c2ccccc2)(c2ccc3cc(O)ccc3c2)c2ccccc21 (configuration not stated) | 1 | / | / | / | / | /
COC(=O)c1ccc(NC(=O)CN2CCC(NC(=O)c3ccco3)CC2)cc1 | 0 | -2 | 11* | 2 | -2 | 23
COc1ccc(CC(=O)OCC(=O)NCc2ccc3c(c2)OCO3)cc1OC | 0 | / | / | / | / | /
Cc1ccc(S(=O)(=O)c2cc3c(=O)n4cccc(C)c4nc3n(Cc3ccncc3)c2=N)cc1 | / | / | / | / | 112* | -7
COc1ccccc1C1C(C#N)=C(N)Oc2cc(C)n(CCCn3ccnc3)c(=O)c21 (configuration not stated) | 0 | -5 | 0 | 3 | -4 | 29
O=C(COc1nncc2ccccc12)NCCC1=CCCCC1 | 0 | 1 | -2 | 1 | -5 | -77*
COc1ccc(NC(=O)c2cccc(S(=O)(=O)NCc3ccccc3)c2)cc1S(N)(=O)=O | 0 | / | / | / | / | /
N#C/C(=C/c1ccc(F)cc1)c1nnc(NC(=O)c2ccccc2)s1 | 0 | 81* | 1 | 2 | -5 | 13
CC(Oc1ccccc1F)C(=O)Nc1ccc2ccccc2c1 (configuration not stated) | -1 | -2 | 9.3* | -3 | 2 | 51
Cc1ccccc1NC(=O)CCN1C(=O)c2ccccc2C1=O | 0 | / | / | / | 1 | -6
O=C(NCCCO)c1ccc2nc(-c3ccco3)c(-c3ccco3)nc2c1 | 9 | -27 | 4 | 8 | / | /
CC(=O)NC(c1ccc(F)c(F)c1)c1nc(-c2cc3ccccc3o2)cs1 (configuration not stated) | 1 | / | / | / | / | /
O=C(O)CCC(=O)c1ccc2c(c1)CCCC2 | 0 | -4 | 15* | / | -1 | 17
COc1ccc(N(C(C)=O)S(=O)(=O)c2cc(OC)ccc2OC)cc1 | 0 | 4 | -3 | 27 | 6 | 20
CC(C)(C)c1ccc(OCC(=O)N/N=C/c2ccsc2)cc1 | 0 | 0 | 9.2* | -3 | -5 | 10
O=C(c1ccc(Cl)cc1)c1ccc(OCC(=O)N2CCOCC2)cc1 | 0 | / | 9.6* | / | -1 | 23
CCc1ccccc1NC(=O)CNC(=O)CSC(=S)N1CCCC1 | 0 | / | / | / | / | /
CN(C)C(CNC(=O)c1ccc(S(=O)(=O)Nc2ccccc2F)cc1)c1ccco1 (configuration not stated) | 0 | / | / | / | / | /
CCOC(=O)N1CCC(NC(=O)c2cc3cc4cc(OC)ccc4nc3o2)CC1 | -12 | 2 | -1 | -4 | 21* | 5
CCCC(=O)Nc1sc(C)c(-c2ccc(C(C)CC)cc2)c1C#N (configuration not stated) | / | 3 | 1 | 0 | -1 | 16
O=C(NCCc1ccc(F)cc1)c1cc2ccccn2n1 | -1 | / | / | / | / | /
CCCSc1nc(C)c2cc(C)cc(C)c2n1 | -1 | -2 | 5 | 2 | -4 | -8
COc1ccc(CCC(=O)OCC(=O)Nc2c(C)n(C)n(-c3ccccc3)c2=O)cc1 | 0 | / | / | / | / | /
CCN1CCc2c(sc(N)c2C(N)=O)C1 | 0 | -16 | -1 | 90* | 101* | 17
Cc1ccc(NC(=O)Cn2nnc3ccccc32)cc1 | 0 | 0 | 10* | -1 | -1 | -11
CCOC(=O)c1cccc(NC(=O)CN(C)S(=O)(=O)c2cc(OC)ccc2OC)c1 | -1 | / | / | / | / | /
